From PubChem
Beta2AR agonist – agonists of human beta-2 adrenergic receptor inducing internalization | P07550 | Am2.2-beta2AR cells, FAP receptor internalization, flow cytometry | response, % (concentration not given with the values) | 340,000 tested, 0.43% active;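 active = response above a set limit, near 3 SD of response in nonfluorescent compounds, cut at about 42% in these data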
Target sequence (P07550 whole entry, looked up): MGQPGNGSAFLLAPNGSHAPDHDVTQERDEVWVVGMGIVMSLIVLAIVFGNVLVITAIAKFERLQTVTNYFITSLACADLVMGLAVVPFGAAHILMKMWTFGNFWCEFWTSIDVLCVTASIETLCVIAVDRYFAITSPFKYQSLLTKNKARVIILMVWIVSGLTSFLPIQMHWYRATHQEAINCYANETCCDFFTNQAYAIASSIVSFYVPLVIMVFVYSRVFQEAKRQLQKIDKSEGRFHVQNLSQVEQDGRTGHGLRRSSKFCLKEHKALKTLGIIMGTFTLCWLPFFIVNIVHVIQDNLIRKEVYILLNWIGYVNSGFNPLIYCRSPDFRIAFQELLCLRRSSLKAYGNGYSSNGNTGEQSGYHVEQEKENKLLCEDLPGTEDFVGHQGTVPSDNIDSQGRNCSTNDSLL
Hep lipid drop – hepatic lipid droplet formation modulation; AML12 mouse hepatocytes, oleate lipid droplets, BODIPY imaging; inhibition, % at 6.5 µM; 240,000 tested, 0.4% active;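 active = lipid droplet intensity inhibited by at least 50%, with more than 500 cells counted; inconclusive = wells with under 300 cells, treated as cytotoxic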
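Assay system: AML12 mouse liver cells | Compound dosing: One dose, 6.5 µM compound | Read-out basis: Droplet intensity reduction, % inhibition | Measured by: Fluorescence imaging, 20x objective, two fields per well | Schedule: Overnight treatment with compound plus oleate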
Arrestin-AP2 inh – human beta-arrestin and AP2 interaction inhibition. FITC-arrestin peptide / GST-AP2 beads, flow cytometry; AP2 beta2 appendage carries R879A mutation. 340,000 tested, 0.31% active. inhibition, % at 10 µM;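 active = inhibition above a set limit, near 3 SD of compounds lacking own fluorescence, cut at about 54% in these data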;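 note: plate controls were DMSO wells for no effect and 5 µM unlabelled arrestin peptide for full effect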
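Measured by: flow cytometry, FL1 (488/535 nm); Material: AP2 appendage R879A on GSH beads; Evaluation: percent response; Timing: pre-incubation 12 min, peptide binding 1 h, room temperature; Also added: 50 nM FITC-arrestin peptide; Medium: PBS with 0.05% Tween 20 and 0.1% BSA.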
TAG inh – inhibitors of triacylglycerol accumulation; H9c2 cells, Nile Red lipid (TAG) fluorescence; cells loaded with 200 µM oleic acid; inhibition, % at 12.5 µM; 230,000 tested, 0.66% active;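 active = pattern-corrected inhibition of lipid staining of at least 50% with the nuclear-stain viability signal not falling by more than 50%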;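 note: 0% = DMSO wells and 100% = triacsin C control wells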
NTR1 ag – agonists of human neurotensin receptor NTR1; 330,000 tested, 0.17% active; NTR1-U2OS beta-arrestin-GFP spot imaging, agonist mode; P30989; activation, % at 20 µM;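 active = activation at or above 40% of the spot to cytoplasm intensity ratio, with at least 20 cells analyzed; inconclusive = wells under 20 cells, flagged as cytotoxic or low count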;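 note: 0% = DMSO without peptide and 100% = 100 nM NTR1 peptide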
GRK2 aptamer HTS – human GRK2 inhibition via aptamer displacement; P25098; bead flow cytometry, FAM-aptamer displacement from GRK2; inhibition of aptamer binding, % at 10 µM; 330,000 tested, 0.59% active;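 active = inhibition of aptamer binding above 40%, roughly 3 SD of noise, on plates passing a quality check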;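 note: median bead fluorescence of bound FAM aptamer so fluorescent compounds give negative values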
* hit, by the source's call; ? = inconclusive; · = not tested or not shown; ! = not active in a repeat. In the library only some 2% were active in any assay of this set; here they are far more common.

SMILES | Beta2AR agonist | Hep lipid drop | Arrestin-AP2 inh | TAG inh | NTR1 ag | GRK2 aptamer HTS
COc1ccc2cc(C(=O)C3CCCN(C4CCOCC4)C3)ccc2c1 (stereo not drawn) | -4 | 21 | -18 | -7 | 2 | 0
O=C(CCN1CC1)OCCOC(=O)CCN1CC1 | 55* | · | 3 | 13 | · | ·
O=C(O)c1ccc(-n2c(O)c(/C=C3\C=Nc4ccccc43)c(=O)[nH]c2=O)cc1 | -1 | -2 | -5 | · | -1 | 2
C[N+](C)(N)CCOC(=O)C(O)(c1ccccc1)C1CCCCC1 (stereo not drawn) | 98* | · | 28 | 13 | 1 | 0
O=P(O)(Oc1ccccc1)c1ccccc1 | 6 | · | 2 | -2 | · | ·
O=c1[nH]c(=O)n(-c2cccc(F)c2)c(O)c1/C=C1\C=Nc2ccccc21 | 44* | 0 | 5 | · | -1 | 0
C=CCN1C(=O)NC(=O)/C(=C\c2ccc(-c3ccccc3[N+](=O)[O-])o2)C1=O | 6 | 1 | 7 | -5 | 15 | 4
O=c1[nH]c(=S)[nH]c(O)c1/C=C1/C=c2ccccc2=N1 | 52* | -10 | 26 | · | · | 2
CCOC(=O)c1c(C)[nH]c(C(=O)C(Cc2ccccc2)N(C)C)c1C (stereo not drawn) | 6 | -6 | -7 | · | 0 | 0
Cc1cccc2c1=NC(=O)/C(=C/c1c(O)[nH]c(=O)[nH]c1=O)C=2 | 5 | 15 | 16 | · | -1 | 0
CC12CCC3C(CCC4CC(=O)OCC43C)C1CCC2O (stereo not drawn) | -4 | · | 3 | -4 | · | ·
COC1=C(C)C(=O)C2=C(C1=O)C(CO)N1C(C#N)C3CC4C(C1C2N1CCOC41)N3C (stereo not drawn) | -1 | · | 42 | 83* | · | ·
COC(=O)C1=C(c2ccc3ccccc3c2)C[C@@H]2CC[C@H]1N2C(=O)N1CCC(C)CC1 | -1 | · | 3 | · | -2 | 0
O=C1NC(=O)N(Cc2ccccc2)C(=O)/C1=C/c1cnn(-c2ccccc2)c1 | · | 3 | · | · | 47* | 1
O=C1NC(=S)NC(=O)C1=Cc1cccn1-c1ccc(O)cc1 | 71* | -6 | 30 | -10 | · | ·
CCn1nc(-c2cccs2)nc2c(=O)n(C)c(=O)nc1-2 | 102* | · | 8 | 10 | · | ·
CCN(CC)c1ccc(N=Cc2c(O)n(-c3ccccc3)c(=O)[nH]c2=O)cc1 | 6 | -7 | 42 | 9 | 4 | 100*
CN(C)[C@@H]1C(=O)C(C(N)=O)=C(O)[C@@]2(O)C(=O)C3=C(O)c4c(O)cccc4[C@@](C)(O)[C@H]3[C@H](O)[C@@H]12 | -7 | -5 | 13 | 9 | 1 | 57*!
COc1ccc(C(=O)OC2C[C@H]3CC[C@@H](C2)N3O)cc1OC (stereo partly drawn) | 62* | 27 | 23 | · | -1 | 2
Cc1ccc(/C=C2\C(=O)NC(=S)N(c3ccccc3F)C2=O)s1 | 71* | -9 | 8 | · | · | 3
CNCC[C@@H](Oc1ccc(C(F)(F)F)cc1)c1ccccc1 | 23 | · | 10 | 33 | 12 | 0
COC(=O)C1=C(c2cccc(OCc3ccccc3)c2)C[C@@H]2CC[C@H]1N2C(=O)NCCCOC(C)C | -11 | · | -4 | -4 | -1 | 0
COc1cc2c(cc1OC)-c1c3c(cc4c1[C@@H](C2)N(C)CC4)OCO3 | 3 | -6 | 33 | 53* | 2 | 2
O=C1NC(=O)N(Cc2ccccc2)C(=O)/C1=C/C=C/c1ccco1 | 76* | -4 | 15 | 16 | 4 | 1
CCC(C)C1NC(=O)C(NC(=O)C(CC(C)C)N(C)C(=O)C2CCCN2C(=O)C(C)O)C(C)OC(=O)C(Cc2ccc(OC)cc2)N(C)C(=O)C2CCCN2C(=O)C(CC(C)C)NC(=O)[C@H](C)C(=O)[C@H](C(C)C)OC(=O)CC1O (stereo partly drawn) | 42* | · | -10 | 124 | · | ·
CC(=O)OC(C)(C)/C=C/C(=O)[C@](C)(O)[C@H]1[C@H](O)C[C@@]2(C)[C@@H]3CC=C4[C@H](C[C@H](O)C(=O)C4(C)C)[C@]3(C)C(=O)C[C@]12C | 68* | 137* | 4 | · | · | ·
